Results of several laboratories.
Lines come from different studies, so protocols differ.
Target: Muscarinic acetylcholine receptor M2 (CHRM2, Homo sapiens, UniProt P08172)
One construct used (P08172 1-466): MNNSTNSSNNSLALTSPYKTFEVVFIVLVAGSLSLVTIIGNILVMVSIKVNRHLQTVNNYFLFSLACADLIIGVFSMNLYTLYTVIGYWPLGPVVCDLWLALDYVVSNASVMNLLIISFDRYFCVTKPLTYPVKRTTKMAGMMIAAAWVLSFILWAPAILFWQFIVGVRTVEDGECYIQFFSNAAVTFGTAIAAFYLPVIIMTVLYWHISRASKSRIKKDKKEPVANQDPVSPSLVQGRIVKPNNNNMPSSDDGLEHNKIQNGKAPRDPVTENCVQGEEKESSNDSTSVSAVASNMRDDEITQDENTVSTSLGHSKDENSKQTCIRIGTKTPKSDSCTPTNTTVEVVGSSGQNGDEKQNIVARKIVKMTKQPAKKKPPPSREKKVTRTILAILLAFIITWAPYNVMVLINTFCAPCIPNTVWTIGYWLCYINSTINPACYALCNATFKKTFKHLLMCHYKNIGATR

SMILES	test	endpoint	value
CCn1c(-c2nc3cc(C(=O)N4CCC[C@@H](N)C4)cc(OC)c3n2C)cc2cccnc21	calcium signal, agonist	EC50	> 15.8 µM
CC[C@@H]1SC2(CCN(C)CC2)NC1=O	calcium signal, agonist	EC50	> 50 µM
COc1ccnc(Oc2ccc(-c3c(C)c(=O)[nH]c(=O)n3C)c(C)c2)c1C(F)(F)F	ligand displacement, radioligand	Ki	6.9 µM
CCn1c(-c2nc3ccc(C(=O)N4CCCC(N)C4)cc3n2C)cc2ccccc21 (centres unmarked)	calcium signal, antagonist, fluorescence	IC50	> 15.8 µM
CCCCN1CCC(COC(=O)c2ccc(N)c(OCF)c2)CC1	cell-free assay, radioligand	Ki	> 10 µM
CCN(C(=O)C1CCN(S(=O)(=O)c2ccc3[nH]ncc3c2)CC1)[C@H](C)c1ccccc1	calcium signal, agonist	EC50	> 30 µM
Cc1cc(Oc2nccc3occc23)ccc1-c1c(C)c(=O)[nH]c(=O)n1C1CC1	ligand displacement, radioligand	Ki	7.7 µM
CCOCc1nc(O)c(-c2nnc(Cc3ccc(Cl)cn3)o2)c(O)c1-c1c(OC)cccc1OC	ligand displacement, radioligand	IC50	> 30 µM
